In ChEMBL document CHEMBL1139471, “Antitumor polycyclic acridines. 17. Synthesis and pharmaceutical profiles of pentacyclic acridinium salts designed to destabilize telomeric integrity” (J Med Chem, 2005):

Experiments:
[1] = Selectivity index, ratio of mean GI50 for NCI60 cell panel to IC50 for telomerase; assay type: functional, Homo sapiens
Outline: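 Selectivity index calculated as mean GI50 (NCI 60 panel, 2-day exposure) divided by the telomerase IC50 from the TRAP assay.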

[2] = Inhibition of telomerase by TRAP assay; design: species or system Homo sapiens
[3] = Growth inhibition of NCI60 cell panel; assay type: functional; settings: Homo sapiens
Outline: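 NCI 60 human tumor cell panel with a 2-day drug exposure; mean GI50 reported.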

[4] = Aqueous solubility at 25 degC; assay type: physicochemical; settings: water
[5] = Stability in RPMI tissue culture medium at 37 degC after 72 hrs; assay type: ADME
Outline: (§1)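 Drug at 10 μM in RPMI containing 10% FBS without cells, held at 37 °C up to 72 h. Monitored by absorbance at λmax and spectrum shape, and by HPLC of aliquots for loss of parent and appearance of new peaks. LC-MS run on the 72 h sample.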

[6] = Metabolic stability in Sprague-Dawley rat liver microsomes assessed as drug remaining after 4 hrs
[7] = Stability in RPMI tissue culture medium at 37 degC at 10 uM after 72 hrs; assay type: ADME; outline: as §1
A549 = experiment: Stability in RPMI tissue culture medium at 37 degC incubated with human A549 cells at 0.5 uM after 72 hrs; assay type: ADME, cell-based; settings: a549, 72 h
Outline: (§2)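 A549 or MCF-7 cells seeded at 5 × 10^5 per flask and attached overnight in RPMI with 10% serum at 37 °C. Medium then replaced with medium containing 0.5 μM drug. Medium sampled in triplicate at 0, 24, 48 and 72 h, deproteinized with acetonitrile. Isocratic C18 HPLC, fluorescence detection ex 483/em 543 nm. Drug peak height given as % of time zero; mean and SD of two flasks.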

Liver microsomes = experiment: Metabolic stability in Sprague-Dawley rat liver microsomes at 2 uM after 4 hrs; assay type: ADME, Microsome
Outline: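 Pooled male Sprague-Dawley rat liver microsomes (0.5 mg/mL protein) in 100 mM potassium phosphate pH 7.4 with 5 mM MgCl2 and 1 mM NADPH. Drug at 2 μM final, diluted from a DMSO stock, incubated 4 h at 37 °C. Stopped with cold acetonitrile, then reverse-phase C18 HPLC of the parent peak. Controls: P450-null human lymphoblast microsomes for protein binding; DF 203 for microsomal activity.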

[8] = Stability in RPMI tissue culture medium at 37 degC incubated with human MCF7 cells at 0.5 uM after 72 hrs; assay type: ADME, cell-based; settings: read-out: Stability; outline: as §2

SMILES	Selectivity index [1]	IC50 [2] [µM]	GI50 [3] [µM]	further results
CN1c2ccccc2-c2c3c1cccc3c1ccccc1[n+]2C.[I-]	3.4	0.38	1.29	
COS(=O)(=O)[O-].Cc1cc2c3c([n+](C)c4ccc(F)cc4c3c1)-c1cc(F)ccc1N2C	40	0.33	13.2	solubility [4]: 5000 µM; Stability [5]: Stable; remaining at 4 h [6]: 81%
COS(=O)(=O)[O-].Cc1ccc2c(c1)-c1c3c(cc(C)cc3c3cc(C)ccc3[n+]1C)N2C	1.8	0.25	0.41	
CC(=O)OCCCc1cc2c3c([n+](C)c4ccc(/C=C/C(=O)N5CCOCC5)cc4c3c1)-c1ccccc1N2C.[I-]	72.4	0.38	27.5	Activity [7]: Not Active; Activity (A549): Not Active
COc1cc2c3c([n+](C)c4ccccc4c3c1)-c1ccc(/C=C/C(=O)N3CCN(C(C)=O)CC3)cc1N2C			93.3	
COC(=O)/C=C/c1ccc2c(c1)c1cccc3c1c([n+]2C)-c1ccccc1N3C		0.2		
COc1cc2c3c([n+](C)c4ccccc4c3c1)-c1ccc(/C=C/C(=O)N3CCOCC3)cc1N2C.[I-]	2	2.18	43.7	
CN1c2ccccc2-c2c3c1cc(/C=C/C(=O)N1CCOCC1)cc3c1cc(Cl)ccc1[n+]2C			12	
CN1c2ccccc2-c2c3c1cccc3c1cc(/C=C/C(=O)N3CCOCC3)ccc1[n+]2C.[I-]	183	0.37	68	solubility [4]: 1000 µM; Stability [5]: Stable; Activity (Liver microsomes): 66%
CC(=O)OCCCc1ccc2c(c1)N(C)c1cc(CCCOC(C)=O)cc3c1c-2[n+](C)c1ccccc31.[I-]	1.45	2.3	3.31	
CC(=O)OCCCc1cc2c3c([n+](C)c4ccc(CCCOC(C)=O)cc4c3c1)-c1ccccc1N2C.[I-]	1.2	3.22	3.8	
COC(=O)/C=C/c1ccc2c(c1)N(C)c1cc(OC)cc3c1c-2[n+](C)c1ccccc31		> 1	4.58	
COC(=O)CCc1ccc2c(c1)c1cccc3c1c([n+]2C)-c1ccccc1N3C		3.02		
COc1cc2c3c([n+](C)c4ccc(/C=C/C(=O)N5CCOCC5)cc4c3c1)-c1ccccc1N2C			9.33	
CC(=O)Nc1ccc2c3cccc4c3c([n+](C)c2c1)-c1ccccc1N4C.[I-]	31.6	0.38	12	remaining at 72 h, 0.5 µM [8]: 43%; Stability [5]: Stable; remaining at 4 h [6]: 69%
